Measurements taken from ChEMBL document CHEMBL4382211, “Design, synthesis, and X-ray studies of potent HIV-1 protease inhibitors incorporating aminothiochromane and aminotetrahydronaphthalene carboxamide derivatives as the P2 ligands” (Eur J Med Chem, 2018).

Columns and labels:
[1] = system: Human immunodeficiency virus 1; assay: Antiviral activity against HIV1 NL4-3 infected in human MT4 cells after 7 days by MTT assay; assay type: functional, organism-based; conditions: Human immunodeficiency virus 1, NL4-3, MT4, 168 h
Procedure, shortened: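 MT-4 human T-lymphoid cells were exposed to HIV-1 NL4-3 (subtype B). IC50 values are the mean of at least two experiments.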

[2] = biological target: Protease (Human immunodeficiency virus 1, UniProt Q9YQ12); assay: Inhibition of HIV1 protease using fluorogenic substrate by continuous fluorometric assay
Sequence of Protease (Q9YQ12 whole entry): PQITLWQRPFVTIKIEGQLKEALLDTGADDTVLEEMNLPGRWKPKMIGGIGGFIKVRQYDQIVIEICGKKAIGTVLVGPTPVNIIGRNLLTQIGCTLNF

[3] = (§1) Cytotoxicity against human MT4 cells after 7 days by MTT assay; assay type: cell-based; conditions: MT4 cells
[4] = Selectivity index, ratio of CC50 for human MT4 cells to IC50 for HIV1 NL4-3; assay type: toxicity; conditions: read-out: Ratio CC50/IC50
Procedure, shortened: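 Antiviral IC50 measured in MT-4 human T-lymphoid cells exposed to HIV-1 NL4-3 (subtype B), with values the mean of at least two experiments. CC50 (cytotoxicity) determined in MT-4 cells, given in μM. Index calculated as CC50 divided by IC50.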

[5] = system: MT4; assay: as §1; assay type: cell-based; conditions: mt4, 168 h

Structure (SMILES)	IC50 [1]	Ki [2]	CC50 at 168 h [3]	selectivity ratio [4]	CC50 [5]
CC(C)(C)NC(=O)[C@@H]1C[C@@H]2CCCC[C@@H]2CN1C[C@@H](O)[C@H](Cc1ccccc1)NC(=O)[C@H](CC(N)=O)NC(=O)c1ccc2ccccc2n1	15 nM	–	–	–	–
COc1ccc(S(=O)(=O)N(CC(C)C)C[C@@H](O)[C@H](Cc2ccccc2)NC(=O)c2ccc3c(c2)[C@@H](NC(=O)OC(C)(C)C)CC[C@H]3O)cc1	> 1000 nM	0.3 nM	–	–	–
COc1ccc(S(=O)(=O)N(CC(C)C)C[C@@H](O)[C@H](Cc2ccccc2)NC(=O)c2ccc3c(c2)[C@H](NC(=O)OC(C)(C)C)CC[C@@H]3O)cc1	> 1000 nM	1.63 nM	–	–	–
COc1ccc(S(=O)(=O)N(CC(C)C)C[C@@H](O)[C@H](Cc2ccccc2)NC(=O)c2ccc3c(c2)[C@@H](N)CC[C@H]3O)cc1	> 1000 nM	17 nM	–	–	–
COc1ccc(S(=O)(=O)N(CC(C)C)C[C@@H](O)[C@H](Cc2ccccc2)NC(=O)c2ccc3c(c2)[C@H](N)CC[C@@H]3O)cc1	> 1000 nM	1.1 nM	–	–	–
COc1ccc(S(=O)(=O)N(CC(C)C)C[C@@H](O)[C@H](Cc2ccccc2)NC(=O)c2ccc3c(c2)[C@H](NC(=O)OC(C)(C)C)CCS3(=O)=O)cc1	476 nM	0.1 nM	> 100000 nM	> 210	–
COc1ccc(S(=O)(=O)N(CC(C)C)C[C@@H](O)[C@H](Cc2ccccc2)NC(=O)c2ccc3c(c2)[C@@H](N)CC[C@@H]3O)cc1	232 nM	0.06 nM	–	151	35100 nM
COc1ccc(S(=O)(=O)N(CC(C)C)C[C@@H](O)[C@H](Cc2ccccc2)NC(=O)c2ccc3c(c2)[C@@H](NC(=O)OC(C)(C)C)CCS3(=O)=O)cc1	47 nM	0.008 nM	> 100000 nM	> 2130	–
COc1ccc(S(=O)(=O)N(CC(C)C)C[C@@H](O)[C@H](Cc2ccccc2)NC(=O)c2ccc3c(c2)[C@@H](NC(=O)OC(C)(C)C)CC[C@@H]3O)cc1	254 nM	0.14 nM	–	131	33300 nM
COc1ccc(S(=O)(=O)N(CC(C)C)C[C@@H](O)[C@H](Cc2ccccc2)NC(=O)c2ccc3c(c2)[C@@H](NC(=O)OC(C)(C)C)CCS3)cc1	> 1000 nM	0.38 nM	–	–	–
COc1ccc(S(=O)(=O)N(CC(C)C)C[C@@H](O)[C@H](Cc2ccccc2)NC(=O)c2ccc3c(c2)[C@H](NC(=O)OC(C)(C)C)CCS3)cc1	> 1000 nM	26.7 nM	–	–	–
COc1ccc(S(=O)(=O)N(CC(C)C)C[C@@H](O)[C@H](Cc2ccccc2)NC(=O)c2ccc3c(c2)[C@@H](N)CCS3(=O)=O)cc1	> 1000 nM	15.8 nM	–	–	–
COc1ccc(S(=O)(=O)N(CC(C)C)C[C@@H](O)[C@H](Cc2ccccc2)NC(=O)c2ccc3c(c2)[C@H](N)CCS3(=O)=O)cc1	> 1000 nM	18 nM	–	–	–
